Laboratory results: ChEMBL document CHEMBL1153624, “Cyclic phosphoramidates as prodrugs of 2'-C-methylcytidine” (Eur J Med Chem, 2009)

Experiments:
Hepatitis C virus = test: Antiviral activity against HCV infected in human HuH7 cells by cell-based subgenomic replicon assay; assay type: functional, organism-based, Hepacivirus hominis, Huh-7
In short: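 HCV subgenomic replicon assay in HUH-7 cells, run in 10% fetal cow serum. Cytotoxicity was read in parallel as the prodrug concentration reducing cell viability by 50%.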

[1] = Metabolic stability in sc dosed hamster liver assessed as formation of 2'-C-methylcytidine triphosphate ((2R,3R,4R,5R)-5-(4-amino-2-oxopyrimidin-1(2H)-yl)-3,4-dihydroxy-4-methyltetrahydrofuran-2-yl)methyl tetrahydrogen triphosphate at 1.5 umol after 6 hrs; assay type: ADME, organism-based; settings: cricetinae, in vivo
In short: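 Hamsters received a single subcutaneous dose of compound formulated in PEG. Liver was collected at 6 h and intracellular 2'-C-methylcytidine triphosphate quantified as nmol/g tissue (LLOQ 0.2 nmol/g).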

[2] = Cytotoxicity against human HuH7 cells assessed as cell viability; assay type: cell-based, Huh-7
In short: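 Cytotoxicity measured in HUH-7 cells carrying the HCV subgenomic replicon. The value is the prodrug concentration that reduces cell viability by 50%.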

Plasma = test: Stability in human plasma assessed as 2'-C-methylcytidine triphosphate ((2R,3R,4R,5R)-5-(4-amino-2-oxopyrimidin-1(2H)-yl)-3,4-dihydroxy-4-methyltetrahydrofuran-2-yl)methyl tetrahydrogen triphosphate level; assay type: ADME, cell-free
In short: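 Prodrug stability was measured in human plasma and scored as the fraction of dose remaining over time: stable; 80% of dose left after 2 h; 30% left after 1 h; 0% left after 18 min.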

[3] = Metabolic stability in po dosed hamster liver assessed as 2'-C-methylcytidine triphosphate ((2R,3R,4R,5R)-5-(4-amino-2-oxopyrimidin-1(2H)-yl)-3,4-dihydroxy-4-methyltetrahydrofuran-2-yl)methyl tetrahydrogen triphosphate level at 30.3 umol; assay type: ADME, organism-based; settings: cricetinae, in vivo

EC50 (Hepatitis C virus; Hepatitis C virus, Huh-7) | Compound | further results
> 20 µM | CCC(CC)COC(=O)[C@H](C)NP1(=O)OC[C@H]2O[C@@H](n3ccc(N)nc3=O)[C@](C)(O)[C@@H]2O1 (stereo partly specified) | Activity [1]: 8.9 nmol/g
> 20 µM | CC(C)CCOC(=O)[C@H](C)NP1(=O)OC[C@H]2O[C@@H](n3ccc(N)nc3=O)[C@](C)(O)[C@@H]2O1 (stereo in doubt) | –
> 20 µM | C[C@H](NP1(=O)OC[C@H]2O[C@@H](n3ccc(N)nc3=O)[C@](C)(O)[C@@H]2O1)C(=O)OC1CCCCC1 (stereo in doubt; 14 F.E.) | –
> 10 µM | C[C@H](NP1(=O)OC[C@H]2O[C@@H](n3ccc(N)nc3=O)[C@](C)(O)[C@@H]2O1)C(=O)OC1CCCCCC1 (stereo partly specified) | Activity [1]: 10.3 nmol/g
14 µM | CCCCCCOCCOC(=O)[C@H](C)NP1(=O)OC[C@H]2O[C@@H](n3ccc(N)nc3=O)[C@](C)(O)[C@@H]2O1 (stereo partly specified) | Activity [1]: 2.6 nmol/g
28 µM | COCCCOC(=O)[C@H](C)NP1(=O)OC[C@H]2O[C@@H](n3ccc(N)nc3=O)[C@](C)(O)[C@@H]2O1 (stereo in doubt; 16 S.E.) | –
> 20 µM | C[C@H](NP1(=O)OC[C@H]2O[C@@H](n3ccc(N)nc3=O)[C@](C)(O)[C@@H]2O1)C(=O)OC1CCCC1 (mixture of isomers) | –
10.5 µM | CCCCCCCOC(=O)[C@H](C)NP1(=O)OC[C@H]2O[C@@H](n3ccc(N)nc3=O)[C@](C)(O)[C@@H]2O1 (stereo in doubt; 12 S.E.) | Activity [1]: 5.9 nmol/g

Continued, compound first:

Compound | EC50 (Hepatitis C virus; Hepatitis C virus, Huh-7) | further results
CCOC(=O)[C@H](CC(C)C)NP1(=O)OC[C@H]2O[C@@H](n3ccc(N)nc3=O)[C@](C)(O)[C@@H]2O1 (stereo partly specified) | > 50 µM | –
CCCCCCCOC(=O)[C@H](C)NP1(=O)OC[C@H]2O[C@@H](n3ccc(N)nc3=O)[C@](C)(O)[C@@H]2O1 (stereo in doubt; 12 F.E.) | – | EC50 (Hepatitis C virus; huh-7): 15 µM
CCCC(CCC)COC(=O)[C@H](C)NP1(=O)OC[C@H]2O[C@@H](n3ccc(N)nc3=O)[C@](C)(O)[C@@H]2O1 (stereo in doubt; 20 F.E.) | – | EC50 (Hepatitis C virus; huh-7): > 20 µM
CC(C)[C@H](N)C(=O)O[C@@H]1[C@@H](CO)O[C@@H](n2ccc(N)nc2=O)[C@]1(C)O [VALOPICITABINE] | 7.6 µM | Activity [1]: < 0.2 nmol/g; CC50 [2]: > 100 µM
CCCC(CCC)COC(=O)[C@H](C)NP1(=O)OC[C@H]2O[C@@H](n3ccc(N)nc3=O)[C@](C)(O)[C@@H]2O1 (stereo in doubt; 20 S.E.) | 14 µM | –
CCOC(=O)[C@H](C)N[P@]1(=O)OC[C@H]2O[C@@H](n3ccc(N)nc3=O)[C@](C)(O)[C@@H]2O1 | 4 µM | CC50 [2]: > 100 µM
CCOC(=O)[C@H](C)N[P@@]1(=O)OC[C@H]2O[C@@H](n3ccc(N)nc3=O)[C@](C)(O)[C@@H]2O1 | > 20 µM | CC50 [2]: > 100 µM
CCCCOC(=O)[C@H](C)NP1(=O)OC[C@H]2O[C@@H](n3ccc(N)nc3=O)[C@](C)(O)[C@@H]2O1 (stereo in doubt; 10 F.E.) | – | EC50 (Hepatitis C virus; huh-7): > 20 µM
C[C@H](NP1(=O)OC[C@H]2O[C@@H](n3ccc(N)nc3=O)[C@](C)(O)[C@@H]2O1)C(=O)OC(C)(C)C (stereo partly specified) | > 20 µM | –
CCOC(=O)[C@H](CC)NP1(=O)OC[C@H]2O[C@@H](n3ccc(N)nc3=O)[C@](C)(O)[C@@H]2O1 (stereo partly specified) | 5.6 µM | Stability (Plasma): Stable; Activity [3]: < 0.2 nmol/g
CCCCOC(=O)[C@H](C)NP1(=O)OC[C@H]2O[C@@H](n3ccc(N)nc3=O)[C@](C)(O)[C@@H]2O1 (stereo in doubt; 10 S.E.) | 15 µM | –
COCCCOC(=O)[C@H](C)NP1(=O)OC[C@H]2O[C@@H](n3ccc(N)nc3=O)[C@](C)(O)[C@@H]2O1 (stereo in doubt; 16 F.E.) | – | EC50 (Hepatitis C virus; huh-7): > 20 µM
CCC[C@H](NP1(=O)OC[C@H]2O[C@@H](n3ccc(N)nc3=O)[C@](C)(O)[C@@H]2O1)C(=O)OCC (mixture of isomers) | > 20 µM | –
